# Experimental data from different studies.
# Compare with care: the assays were run in different laboratories.
# Target: cAMP-dependent protein kinase catalytic subunit beta (PRKACB, Homo sapiens, UniProt P22694)
# Technique: competition with immobilised ligand
SMILES,assay,setting,remaining binding [%]
CN(C)CC#Cc1ccc(OCCCc2sc(N3CCc4cccc(C(=O)Nc5nc6ccccc6s5)c4C3)nc2C(=O)O)c(F)c1,cell-free assay,1 µM,100
CN(CCCC(F)(F)F)c1nccc(-c2cnn3ncccc23)n1,binding,1 µM,100
COc1ncc2cc3ccccc3nc2c1C#N,cell-free assay,5 µM,97
CN(C)c1nccc(-c2cnn3ncccc23)n1,binding,1 µM,76
CS(=O)(=O)N1CCCC(NC(=O)[C@H](CCC2CCCCC2)NC(=O)c2ccc(CNc3ncnc4c3nnn4-c3ccccc3)cc2)C1 (stereo partly drawn),cell-free assay,0.1 µM,92
O=C(c1ccc(Nc2nccc(-c3cc4ccccc4s3)n2)cc1)N1CCC(N2CCCC2)CC1,binding,1 µM,100
CC1CCCN1c1nccc(-c2cnn3ncccc23)n1 (stereo not drawn),binding,1 µM,89
O=C(c1ccc(Nc2ncc(Cl)c(-c3cc4ccccc4s3)n2)cc1)N1CCC(N2CCCC2)CC1,binding,1 µM,98
COc1cnc(Nc2cccc(S(N)(=O)=O)c2)nc1N1CCN(c2ccccc2)C(=O)C1,binding,1 µM,99
O=C(O)[C@@H]1[C@@H](Cn2nnc3ccccc3c2=O)CC[C@H]1C(=O)c1ccc(OCCC2CCOCC2)cc1,cell-free assay,1 µM,100
CN(C)c1nccc(-c2cnc3ncccn23)n1,binding,1 µM,82
CNC(=O)[C@@H]1CC[C@@H](n2c(-c3ccc4cnccc4c3)nc3ccc(C(=O)NCc4cccc(C(N)=O)c4)cc32)C1,binding,1 µM,100
FC(F)(F)Oc1cccc(-c2cnc3ccc(-c4ccncc4)nn23)c1,cell-free assay,5 µM,98
C[C@@H]1CCN(c2nccc(-c3cnn4ncccc34)n2)C1,binding,1 µM,72
Cc1cnc(Nc2ccc(C(=O)N3CCC(N4CCCC4)CC3)cc2)nc1-c1cc2ccccc2s1,binding,1 µM,85
CNC(=O)Nc1ccc2c(c1)[C@@]1(CC2)OC(=O)N(CC(=O)N(Cc2ccc(F)cc2)[C@@H](C)C(F)(F)F)C1=O,cell-free assay,1 µM,100
O=C(NCC1CCOCC1)c1n[nH]cc1NC(=O)c1c(F)cccc1F,binding,1 µM,97
C[C@@H]1CN(c2cc(-c3n[nH]c4ccc(OC5(C)CC5)cc34)ncn2)C[C@H](C)O1,cell-free assay,0.1 µM,91
Nc1ncc2c(n1)-c1c([nH]c3ccc(C#CC4CC4)cc13)CCCC2,binding,1 µM,86
N[C@H]1CCN(c2nccc(-c3cnn4ncccc34)n2)C1,binding,1 µM,83
CCCCN(CCCC)C(=O)CN1C[C@@H](c2cc(OC)c3c(c2)OCO3)[C@H](C(=O)O)[C@H]1CC(C)(C)CCC,cell-free assay,1 µM,100
